This is a sample that favours compounds with a hit; in the whole collection about 1.9% have one here.
APP 5UTR inh = APP translation inhibition | SH-SY5Y APP 5'UTR-luciferase reporter, luminescence | AID 1285 | hit rate 0.82% among 190,000 | inhibition, % at 2 µM;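 active = inhibition above a set limit, derived from the sample mean plus 3 SD, cut at about 45% in these data; inconclusive = one replicate passes the limit while the other fails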
aSyn UTR inh = MLPCN primary screen, SNCA 5' untranslated region | alpha-synuclein 5'UTR reporter, inhibitor activity | inhibition, % (tested at 7.5 µM) | hit rate 0.82% among 300,000; in the data active = inhibition above about 60%; inconclusive = no clear call, values can overlap the other calls;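 also: H4 neuroglioblastoma cells stably carrying SNCA 5'UTR luciferase fusion; 0% = DMSO wells and 100% = positive control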
H9c2 TAG inh = triacylglycerol accumulation inhibition; H9c2 cells, Nile Red lipid (TAG) fluorescence; cells loaded with 200 µM oleic acid; inhibition, % at 12.5 µM; AID 651582; hit rate 0.66% among 230,000;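 active = pattern-corrected inhibition of lipid staining of at least 50% with the nuclear-stain viability signal not falling by more than 50%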;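 also: 0% = DMSO wells and 100% = triacsin C control wells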
Jurkat NFkB inh = inhibitors of the PMA/ionomycin-induced NF-kB reporter in Jurkat cells; inhibition, % at 4 µM; hit rate 0.53% among 330,000; PMA/ionomycin-induced NF-kB luciferase reporter, luminescence; in the data active = inhibition above about 50%
Lipid droplet = modulators of hepatic lipid droplet formation; hit rate 0.4% among 240,000; inhibition, % at 6.5 µM; AID 1656; AML12 mouse hepatocytes, oleate lipid droplets, BODIPY imaging;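 active = lipid droplet intensity inhibited by at least 50%, with more than 500 cells counted; inconclusive = wells with under 300 cells, treated as cytotoxic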
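Test system: AML12 hepatocytes (mouse); reagent: oleate loading, 100 µM; dosing: one dose, 6.5 µM compound; incubation: overnight exposure; signal: fluorescence imaging, 20x objective, two fields per well; read-out basis: % inhibition of corrected integrated BODIPY droplet signal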
697 NFkB inh = lowers PMA/ionomycin-induced NF-kB signal in 697 B cells; 697 B-cell NF-kB luciferase reporter, 16 h; inhibition, % at 4 µM; hit rate 0.33% among 330,000; AID 435022; in the data active = inhibition above about 35%
697 NFkB conf = inhibitors of the PMA/ionomycin-induced NF-kB reporter in 697 B cells, retest | inhibition, % at 4 µM | shares compounds with 697 NFkB inh | 697 B-cell NF-kB luciferase, 16 h | hit rate 35% among 2,000; in the data active = inhibition mostly above about 28%, no sharp cut-off; inactive = mostly below about 22%
Numbers without * were called inactive; i = inactive; u = inconclusive; x = not tested or not shown; ! = not active in a repeat.

SMILES | APP 5UTR inh | aSyn UTR inh | H9c2 TAG inh | Jurkat NFkB inh | Lipid droplet | 697 NFkB inh | 697 NFkB conf
Cc1[nH]c2ccc(C(=O)N3CCN(c4ccccc4Cl)CC3)cc2c1C | x | -5 | x | 8 | 0 | -12 | x
CCOc1ncccc1C(=O)Nc1ccc(C)cn1 | x | -15 | 8 | -18 | -9 | -16 | x
O=C(Nc1nccs1)c1ccc(Br)cc1 | x | -161 | -2 | -51 | -2 | -71 | x
COC(=O)[C@@H]1CC[C@H](C)[C@@H](c2ccc(C)cc2)N1C(=O)c1ccc(/C=N/O[C@@H](C)c2cn([C@H](CO)Cc3ccccc3)nn2)cc1 | 4 | 21 | x | 28 | -19 | 52* | 26
O=C(/C=C/c1ccco1)Nc1cc(Cl)ccc1C(=O)O | -10 | 0 | 2 | 3 | -4 | 5 | x
Cc1ccc(NC(=O)c2nnn(-c3ccc4c(c3)OCCO4)c2N)cc1 | x | -149 | x | -109 | -1 | -132 | x
Oc1ccc(C23CC4CC(CC(C4)C2)C3)cc1O | x | 2 | x | x | -8 | x | x
O=C(NC(c1ccc(F)cc1)c1ccc2ccccc2n1)C1CCN(CCOc2ccc(Cl)cc2)CC1 (stereo unspecified) | x | x | -7 | x | x | x | x
Cc1cc(C(=O)COC(=O)C23CC4CC(CC(O)(C4)C2)C3)c(C)n1C | x | x | -10 | -47 | x | -28 | x
CCCOc1ccc(-c2cc3onc(-c4ccccc4)c3c(=O)n2C)cc1 | x | x | -41 | 10 | x | -278 | -370
O=c1[nH]c(=O)n([C@H]2C[C@H](O)[C@@H](CO)O2)cc1C(F)(F)F | 59* | 77* | 20 | 46 | -68 | 48* | 58*
COC(=O)C1=C(C(=O)OC)SC(=C2C(=S)C(C)(C)N(C(=O)C3CC3)c3ccccc32)S1 | 12 | -1 | x | 8 | 32 | 2 | x
Cc1cccc(-n2ncc3c2CCCC3NC(=O)c2ccncc2)c1C (stereo unspecified) | x | x | -11 | x | x | x | x
CCOC(=O)N1CCN(c2c(NCC3CCN(Cc4cccc(C)c4)CC3)c(=O)c2=O)CC1 | -17 | -5 | 8 | 10 | -10 | 4 | x
O=C(Cc1ccccc1)NC(C(=O)O)C(O)c1ccc([N+](=O)[O-])cc1 (stereo unspecified) | x | 2 | x | -7 | -2 | 1 | x
COc1ccccc1-c1nc(C#N)c(N2CCN(c3ccccc3)CC2)o1 | 19 | 2 | x | 11 | -9 | 37* | 19
CCN(CC)c1ccc(/C=C2/C(=O)ON=C2C)cc1 | 15 | -11 | -14 | 14 | -18 | 40* | 36*
O=C(Cn1c(=O)n(CC2CCCO2)c(=O)c2ccccc21)c1ccc(Cl)c(Cl)c1 (stereo unspecified) | -9 | 18 | 7 | 8 | 6 | 8 | x
CC(=O)Nc1cccc(NC(=O)c2cc(-c3cccnc3)nc3ccc(Br)cc23)c1 | 4 | -62 | x | 10 | x | 41* | 16
CCn1c(=O)c2cc(C(=O)N3CCCC3)sc2c2ccccc21 | -25 | -13 | x | -8 | -11 | 53* | 32*
Cc1ccc(/C=C2\SC(=S)N(CCCC(=O)Nc3cc(C)on3)C2=O)cc1 | x | u | 3 | -5 | -1 | 53* | 59*
COc1cc(Br)c(C(=O)c2nccc3cc(OC)c(OC)cc23)cc1OC | x | 14 | -15 | 15 | -6 | 39* | 30*
O=C(NC(=S)NCc1ccccc1)c1ccccc1[N+](=O)[O-] | 7 | 0 | 7 | -4 | -7 | -4 | x
COc1ccccc1CNC(=O)c1ccc2c(=O)n3c(nc2c1)CCCCC3 | x | 48 | x | 7 | 6 | 4 | x
CC1(C(=O)Nc2cccc3ccccc23)CCN1C(=O)C1(c2ccccc2)CCCC1 (stereo unspecified) | x | x | 18 | x | x | x | x
SMILES | APP 5UTR inh | aSyn UTR inh | H9c2 TAG inh | Jurkat NFkB inh | Lipid droplet | 697 NFkB inh | 697 NFkB conf
CCCCC(=O)Nc1nc2c(OC)ccc(OC)c2s1 | x | -54 | -2 | -3 | x | 36* | 27
CC(=O)Cc1cc(O)c2ccccc2c1OC(=O)c1ccccc1 | -7 | -7 | 5 | 19 | 35 | -41 | x
COc1ccc(-c2csc3nc(-c4cccnc4)nc(N4CCC(C(N)=O)CC4)c23)cc1OC | 0 | -10 | x | 15 | 1 | 39* | 26*
Fc1ccc(-c2ccc3c(c2)C2CC3CCN2Cc2ccc3c(c2)OCO3)cc1 (stereo unspecified) | x | x | -23 | x | x | x | x
Cc1cn(-c2cc(C(=O)Nc3ccc(C)c(NC(=O)C(=O)c4c[nH]c5ccccc45)c3)cc(C(F)(F)F)c2)cn1 | x | 66* | 124*! | 9 | -26 | 37* | -20
CCOC(=O)C1CCN(c2ncnc3c2cnn3-c2ccc(OC)cc2)CC1 | -19 | x | x | -4 | 0 | 47* | 36*
COc1cc2c(cc1NC(=O)CSCC(=O)O)oc1ccccc12 | -19 | -5 | -14 | 3 | x | 36* | -1
COc1cccc(C(=O)NCC2(c3ccccc3)CCCC2)c1OC | x | -5 | -35 | 3 | -16 | -11 | x
Cc1ccccc1-n1c(SCc2c(C)noc2C)nnc1-c1c[nH]c2ccccc12 | -1 | 20 | 23 | -10 | x | 40* | 41*
NC(=O)COC(=O)CC(NC(N)=O)c1ccc(Cl)cc1 (stereo unspecified) | -12 | 2 | x | -2 | -12 | 6 | x
COc1cc2c(cc1OC)CN(C(=S)Nc1ccccc1)CC2 | -7 | -4 | x | 9 | x | -15 | x
CCc1ccc(C=C2SC(=S)N(CCCC(=O)Nc3ccc(C(=O)O)cc3)C2=O)cc1 | x | x | 21 | x | x | x | x
COc1ccc(-c2noc(N3CCC(C(=O)Nc4ccccc4Cl)CC3)n2)cc1 | x | -15 | 15 | 20 | 8 | 39* | 19
COc1cccc(CN2CCC2(C)C(=O)NCc2cccc(C(F)(F)F)c2)c1OC (stereo unspecified) | x | x | 14 | x | x | x | x
COc1ccc(-c2sc3ccc(N4CCOCC4)cc3c2C#Cc2ccsc2)cc1 | x | x | 17 | -29 | x | -52 | x
CCC(=O)NC(c1ccco1)c1cc(Cl)c2cccnc2c1OC (stereo unspecified) | x | x | 4 | 5 | x | 9 | x
CCn1c(=O)cc(OCC(=O)NCc2ccc(C)o2)c2ccccc21 | 8 | 25 | x | 6 | 18 | 36* | 42*
COc1cccc(C(=O)Oc2ccc(N3C(=O)CCC3=O)c(C)c2)c1 | 2 | 12 | -21 | 2 | 4 | 12 | x
Cc1cccc(CN2C(=O)N/C(=C/c3ccc(C)s3)C2=O)c1 | 28 | -88 | -10 | 13 | -14 | -27 | x
Cc1cc(C)n(CCC(=O)N/N=C/c2ccc(O)cc2)n1 | 16 | 21 | x | -1 | -6 | -21 | x
Cc1ccc2c(c1)N=C(c1ccccc1)CC(C(Cl)Cl)=N2 | x | -74 | 7 | -143 | -13 | -245 | x
CC(=O)Nc1cccc(C(=O)/C=C/c2ccc(/C=C/C(=O)c3cccc(NC(C)=O)c3)cc2)c1 | 92* | -129 | x | 13 | -13 | -293 | -46
